Results published in ChEMBL document CHEMBL4138246, “Natural product inspired library synthesis - Identification of 2,3-diarylbenzofuran and 2,3-dihydrobenzofuran based inhibitors of Chlamydia trachomatis” (Eur J Med Chem, 2018).

Assays:
[1] = Cytotoxicity against human HeLa 299 cells assessed as cell viability at 25 uM after 48 hrs by XTT assay relative to control; format: cell-based; details: read-out: Activity
Procedure, shortened: (§1)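 HeLa299 cells are seeded at 7000/well and cultured overnight in RPMI with 10% FBS and 2 mM […] at 37 °C with 5% CO2. The medium is then swapped for phenol red-free DMEM with 0.5% DMSO, with or without compound at 25 and 50, in at least three replicate wells each, for 48 h. XTT with activation reagent is read after 2.5 h at 475 minus 660 nm, blank-corrected, and expressed as % of DMSO control.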

[2] = Cytotoxicity against human HeLa 299 cells assessed as cell viability at 50 uM after 48 hrs by XTT assay relative to control; format: cell-based; details: for viability at 48 h, 50 µM: HeLa 299 cells, read-out: Activity; for Activity: 48 h, 50 µM; procedure, shortened: as §1
[3] = Cytotoxicity against human HeLa 299 cells assessed as reduction in cell viability after 48 hrs by XTT assay; format: cell-based; procedure, shortened: as §1
Chlamydia trachomatis [4] = assay: Antichlamydial activity against Chlamydia trachomatis serovar L2 454/Bu infected in human HeLa 299 cells assessed as reduction in number of inclusion bodies measured after 44 to 48 hrs by DAPI staining-based HCS assay; format: functional, organism-based
Procedure, shortened: (§2)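 HeLa299 cells are seeded at 15,000/well, cultured overnight at 37 °C with 5% CO2 in RPMI with 10% FBS and 2 mM […], then infected with serovar L2 454/Bu at MOI about 0.3 in HBSS. At 1 h the inoculum is replaced with medium containing 0.5% DMSO and 1:1 serial dilutions of compound over eleven concentrations. After 44–48 h, cells are fixed in methanol for 5 min. Inclusions are stained with rabbit anti-Chlamydia antibody, a FITC secondary, and DAPI. Inclusions over 130 µm² are counted by automated imaging and expressed as % of DMSO-control inclusions. IC50 is from nonlinear regression of at least three independent experiments.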

[5] = Cytotoxicity against human HeLa 299 cells assessed as reduction in cell viability at 25 uM after 48 hrs by XTT assay
Chlamydia trachomatis [6] = assay: Antichlamydial activity against Chlamydia trachomatis serovar L2 infected in human HeLa 299 cells assessed as reduction in number of inclusion bodies measured after 44 to 48 hrs by DAPI staining-based HCS assay; format: functional, organism-based; procedure, shortened: as §2
Chlamydia trachomatis [7] = assay: Antichlamydial activity against Chlamydia trachomatis serovar D […] infected in human HeLa 299 cells assessed as reduction in number of inclusion bodies measured after 44 to 48 hrs by DAPI staining-based HCS assay; format: functional, organism-based
Chlamydia trachomatis [8] = assay: Antichlamydial activity against Chlamydia trachomatis serovar A […] infected in human HeLa 299 cells assessed as reduction in number of inclusion bodies measured after 44 to 48 hrs by DAPI staining-based HCS assay; format: functional, organism-based

## Oc1ccc(-c2oc3cc(O)ccc3c2-c2ccc(F)cc2)cc1
[1]
  viability at 48 h, 25 µM: 105%
[2]
  viability at 48 h, 50 µM: 42%
[3]
  Activity: Dose-dependent effect

## Oc1ccc(-c2oc3ccccc3c2-c2cccnc2)cc1
[1]
  viability at 48 h, 25 µM: 79%
[2]
  viability at 48 h, 50 µM: 61%
[3]
  Activity: Dose-dependent effect

## COc1ccc(-c2oc3ccccc3c2-c2ccc(OC)cc2)cc1
[1]
  viability at 48 h, 25 µM: 92%
[2]
  viability at 48 h, 50 µM: 94%
Chlamydia trachomatis [4]; read-out: IC50
  IC50: 11.6 µM
Chlamydia trachomatis [4]; read-out: pIC50 (converted)
  IC50: 11.6 µM

## Oc1ccc(-c2oc3ccccc3c2-c2cccc(F)c2)cc1
[2]
  viability at 48 h, 50 µM: < 70%
[5]
  Activity: Toxic

## COc1ccc(-c2oc3ccc(F)cc3c2-c2ccc(OC)cc2)cc1
[1]
  viability at 48 h, 25 µM: 82%
[2]
  viability at 48 h, 50 µM: 99%
Chlamydia trachomatis [4]; read-out: IC50
  IC50: 15.2 µM
Chlamydia trachomatis [4]; read-out: pIC50 (converted)
  IC50: 15.2 µM

## COc1ccc(-c2oc3ccccc3c2-c2ccnc(F)c2)cc1
[1]
  viability at 48 h, 25 µM: 84%
[2]
  viability at 48 h, 50 µM: 97%
Chlamydia trachomatis [4]; read-out: IC50
  IC50: 2 µM
Chlamydia trachomatis [4]; read-out: pIC50 (converted)
  IC50: 2.04 µM
Chlamydia trachomatis [6]
  IC50: 0.965 µM
Chlamydia trachomatis [7]
  IC50: 2.04 µM
Chlamydia trachomatis [8]
  IC50: 1.6 µM

## Oc1ccc(-c2oc3ccc(F)cc3c2-c2ccc(O)cc2)cc1
[2]
  viability at 48 h, 50 µM: < 70%
[5]
  Activity: Toxic

## COc1ccc(-c2oc3cc(OC)ccc3c2-c2ccnc(F)c2)cc1
[1]
  viability at 48 h, 25 µM: 68%
[2]
  viability at 48 h, 50 µM: 93%
Chlamydia trachomatis [4]; read-out: IC50
  IC50: 2.7 µM
Chlamydia trachomatis [4]; read-out: pIC50 (converted)
  IC50: 2.73 µM
Chlamydia trachomatis [6]
  IC50: 1.81 µM
Chlamydia trachomatis [7]
  IC50: 2.19 µM
Chlamydia trachomatis [8]
  IC50: 1.34 µM

## Oc1ccc(-c2oc3ccc(F)cc3c2-c2ccnc(F)c2)cc1
[1]
  viability at 48 h, 25 µM: 107%
[2]
  viability at 48 h, 50 µM: 53%
[3]
  Activity: Dose-dependent effect

## COc1cccc(-c2oc3ccc(F)cc3c2-c2ccc3c(c2)OCO3)c1
[2]
  viability at 48 h, 50 µM: < 70%
[5]
  Activity: Toxic

## COc1ccc(-c2oc3ccccc3c2-c2cccnc2)cc1
[1]
  viability at 48 h, 25 µM: 82%
[2]
  viability at 48 h, 50 µM: 103%
Chlamydia trachomatis [4]; read-out: IC50
  IC50: 2.4 µM
Chlamydia trachomatis [4]; read-out: pIC50 (converted)
  IC50: 2.44 µM
Chlamydia trachomatis [6]
  IC50: 1 µM
Chlamydia trachomatis [7]
  IC50: 2.44 µM
Chlamydia trachomatis [8]
  IC50: 2.63 µM

## Oc1ccc(-c2oc3ccccc3c2-c2ccnc(F)c2)cc1
[1]
  viability at 48 h, 25 µM: 90%
[2]
  viability at 48 h, 50 µM: 52%
[3]
  Activity: Dose-dependent effect

## COc1ccc(-c2oc3ccccc3c2-c2cccc(F)c2)cc1
[1]
  viability at 48 h, 25 µM: 79%
[2]
  viability at 48 h, 50 µM: 84%
Chlamydia trachomatis [4]; read-out: IC50
  IC50: 22.1 µM
Chlamydia trachomatis [4]; read-out: pIC50 (converted)
  IC50: 22.1 µM

## COc1ccc(-c2oc3cc(OC)ccc3c2-c2ccc(F)cc2)cc1
[2]
  viability at 48 h, 50 µM: < 70%
[5]
  Activity: Toxic

## Oc1ccc(-c2oc3ccccc3c2-c2ccc(O)cc2)cc1
[1]
  viability at 48 h, 25 µM: 74%
[2]
  viability at 48 h, 50 µM: 32%
[3]
  Activity: Dose-dependent effect

## COc1ccc(-c2oc3cc(OC)ccc3c2-c2ccc(C(F)(F)F)cc2)cc1
[1]
  viability at 48 h, 25 µM: 84%
[2]
  viability at 48 h, 50 µM: 45%
[3]
  Activity: Dose-dependent effect

## COc1ccc(-c2oc3cc(OC)ccc3c2-c2ccc(OC)cc2)cc1
[1]
  viability at 48 h, 25 µM: 106%
[2]
  viability at 48 h, 50 µM: 100%
Chlamydia trachomatis [4]; read-out: IC50
  IC50: 12.8 µM
Chlamydia trachomatis [4]; read-out: pIC50 (converted)
  IC50: 12.8 µM

## c1ccc(COc2ccc(-c3oc4ccccc4c3-c3cccnc3)cc2)cc1
[1]
  viability at 48 h, 25 µM: 76%
[2]
  viability at 48 h, 50 µM: 82%
Chlamydia trachomatis [4]; read-out: IC50
  IC50: 15 µM
Chlamydia trachomatis [4]; read-out: pIC50 (converted)
  IC50: 15 µM

## Oc1ccc(-c2oc3cc(O)ccc3c2-c2ccnc(F)c2)cc1
[2]
  viability at 48 h, 50 µM: < 70%
[5]
  Activity: Toxic

## COc1ccc(-c2oc3cc(OC)ccc3c2-c2ccc(F)c(F)c2)cc1
[1]
  viability at 48 h, 25 µM: 96%
[2]
  viability at 48 h, 50 µM: 101%
Chlamydia trachomatis [4]; read-out: IC50
  IC50: 27 µM
Chlamydia trachomatis [4]; read-out: pIC50 (converted)
  IC50: 27 µM

## COc1ccc(-c2oc3ccc(F)cc3c2-c2ccnc(F)c2)cc1
[1]
  viability at 48 h, 25 µM: 90%
[2]
  viability at 48 h, 50 µM: 103%
Chlamydia trachomatis [4]; read-out: IC50
  IC50: 4.2 µM
Chlamydia trachomatis [4]; read-out: pIC50 (converted)
  IC50: 4.21 µM
Chlamydia trachomatis [6]
  IC50: 4.73 µM
Chlamydia trachomatis [7]
  IC50: 5.04 µM
Chlamydia trachomatis [8]
  IC50: 1.84 µM

## COc1ccc(-c2oc3ccccc3c2-c2ccc(F)c(F)c2)cc1
[1]
  viability at 48 h, 25 µM: 90%
[2]
  viability at 48 h, 50 µM: 96%
Chlamydia trachomatis [4]; read-out: IC50
  IC50: 8.7 µM
Chlamydia trachomatis [4]; read-out: pIC50 (converted)
  IC50: 8.73 µM

## COc1cccc(C2Oc3ccc(F)cc3C2c2ccc3c(c2)OCO3)c1 (racemic)
[1]
  viability at 48 h, 25 µM: 88%
[2]
  viability at 48 h, 50 µM: 103%
Chlamydia trachomatis [4]; read-out: IC50
  IC50: 25.8 µM
Chlamydia trachomatis [4]; read-out: pIC50 (converted)
  IC50: 25.8 µM

## c1ccc(C2Oc3ccccc3C2c2ccccc2)cc1 (racemic)
[1]
  viability at 48 h, 25 µM: 72%
[2]
  viability at 48 h, 50 µM: 88%
Chlamydia trachomatis [4]; read-out: IC50
  IC50: 25.4 µM
Chlamydia trachomatis [4]; read-out: pIC50 (converted)
  IC50: 25.4 µM

## COc1ccc(C2c3ccc(OC)cc3OC2c2ccccc2)cc1 (racemic)
[2]
  viability at 48 h, 50 µM: < 70%
[5]
  Activity: Toxic

## COc1cccc(C2Oc3cc(OC)ccc3C2c2ccc(F)c(F)c2)c1 (racemic)
[1]
  viability at 48 h, 25 µM: 93%
[2]
  viability at 48 h, 50 µM: 95%
Chlamydia trachomatis [4]; read-out: IC50
  IC50: 1 µM
Chlamydia trachomatis [4]; read-out: pIC50 (converted)
  IC50: 0.998 µM
Chlamydia trachomatis [6]
  IC50: 0.581 µM
Chlamydia trachomatis [7]
  IC50: 0.7 µM
Chlamydia trachomatis [8]
  IC50: 0.079 µM

## N#Cc1cccc(C2c3ccccc3OC2c2ccccc2)c1 (racemic)
[1]
  viability at 48 h, 25 µM: 90%
[2]
  viability at 48 h, 50 µM: 96%
Chlamydia trachomatis [4]; read-out: IC50
  IC50: 25 µM
Chlamydia trachomatis [4]; read-out: pIC50 (converted)
  IC50: 25 µM

## Fc1cccc(C2c3cc(F)ccc3OC2c2ccccc2)c1 (racemic)
[1]
  viability at 48 h, 25 µM: 83%
[2]
  viability at 48 h, 50 µM: 84%
Chlamydia trachomatis [4]; read-out: IC50
  IC50: 24.9 µM
Chlamydia trachomatis [4]; read-out: pIC50 (converted)
  IC50: 24.9 µM

## COc1cccc(C2Oc3ccc(F)cc3C2c2ccc(F)c(F)c2)c1 (racemic)
[1]
  viability at 48 h, 25 µM: 80%
[2]
  viability at 48 h, 50 µM: 118%
Chlamydia trachomatis [4]; read-out: IC50
  IC50: 19.8 µM
Chlamydia trachomatis [4]; read-out: pIC50 (converted)
  IC50: 19.9 µM

## COc1ccc(C2c3ccc(OC)cc3OC2c2cccc(OC)c2)cc1 (racemic)
[1]
  viability at 48 h, 25 µM: 76%
[2]
  viability at 48 h, 50 µM: 90%
Chlamydia trachomatis [4]; read-out: IC50
  IC50: 10.6 µM
Chlamydia trachomatis [4]; read-out: pIC50 (converted)
  IC50: 10.6 µM

## Fc1ccc(C2c3ccccc3OC2c2ccccc2)cc1F (racemic)
[1]
  viability at 48 h, 25 µM: 75%
[2]
  viability at 48 h, 50 µM: 87%
Chlamydia trachomatis [4]; read-out: IC50
  IC50: 27.2 µM
Chlamydia trachomatis [4]; read-out: pIC50 (converted)
  IC50: 27.2 µM

## COc1ccc2c(c1)OC(c1ccccc1)C2c1ccc(F)c(F)c1 (racemic; 38)
[1]
  viability at 48 h, 25 µM: 84%
[2]
  Activity: 102%
Chlamydia trachomatis [4]; read-out: IC50
  IC50: 23.4 µM
Chlamydia trachomatis [4]; read-out: pIC50 (converted)
  IC50: 23.4 µM

## COc1ccc2c(c1)OC(c1ccccc1)C2c1ccc(F)c(F)c1 (racemic; 39)
[2]
  Activity: < 70%
[5]
  Activity: Toxic

## CC[C@H]1OC(=O)[C@H](C)[C@@H](O[C@H]2C[C@@](C)(OC)[C@@H](O)[C@H](C)O2)[C@H](C)[C@@H](O[C@@H]2O[C@H](C)C[C@H](N(C)C)[C@H]2O)[C@](C)(O)C[C@@H](C)CN(C)[C@H](C)[C@@H](O)[C@]1(C)O [AZITHROMYCIN]
Chlamydia trachomatis [6]
  IC50: 0.727 µM

## CC1COc2c(N3CCN(C)CC3)c(F)cc3c(=O)c(C(=O)O)cn1c23 (centres undefined) [OFLOXACIN]
Chlamydia trachomatis [6]
  IC50: 0.666 µM
